From article PMC7893122 (Acta Pharmaceutica Sinica. B, 2020)
One block for each molecule: values may come before it.

Tests used:
[1] = target: BRD4 (BD1) (Homo sapiens, UniProt O60885); test: Homogeneous time-resolved fluorescence binding assay, BRD4; conditions: for IC50: IC50 BRD4 (BD1), mean ± SD from three separate experiments; for fold less potent than compound 2 against BRD4: ratio of IC50 values
[2] = system: HH signaling pathway (GLI-responsive firefly luciferase reporter); test: Dual luciferase reporter assay; assay type: cell-based; conditions: for IC50: read-out: IC50 GLI-luc reporter
[3] = Pharmacokinetics in Sprague–Dawley rats; assay type: in vivo; conditions: rat; for AUC(0-inf) / AUC(0-t) / MRT inf / clearance / half-life / Cmax / Tmax: Sprague-Dawley, plasma; for Vss_obs: i.v. 1 mg/kg
[4] = target: hERG channel (Homo sapiens, UniProt Q12809); test: hERG inhibition; assay type: cell-based
[5] = system: endogenous GLI2; test: Western blot of endogenous GLI2 in light2 cells; assay type: cell-based; conditions: 25 at 10 and 100 nmol/L, GDC-0449 100 nmol/L
How it was run: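 Light2 cells treated with test compound, lysed in LDS sample buffer, and run on SDS-PAGE. Immunoblotting used anti-GLI2 (1:1000), with GAPDH (1:5000) as reference.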

[6] = system: SMOA1 MB allografts (SMO^W539L); test: SMOA1 MB allograft model; assay type: in vivo, nude mice; conditions: 20 mg/kg p.o., bid; Fig. 5A
How it was run: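 Primary SMOA1 MB allografts from ND2:SMOA1 transgenic mice grafted subcutaneously into nude mice. Dosing started at 100–150 mm3 tumour size: test compound p.o. twice daily, vehicle 0.5% CMC-Na, n ≥ 3 per group. Caliper measurement every 3 days; volume = 0.5 × length × width². Body weight tracked; group means ± SEM.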

[7] = system: SMO wild MB; conditions: 20 mg/kg p.o., bid; cited from earlier work

hERG channel, sequence (Q12809 whole entry): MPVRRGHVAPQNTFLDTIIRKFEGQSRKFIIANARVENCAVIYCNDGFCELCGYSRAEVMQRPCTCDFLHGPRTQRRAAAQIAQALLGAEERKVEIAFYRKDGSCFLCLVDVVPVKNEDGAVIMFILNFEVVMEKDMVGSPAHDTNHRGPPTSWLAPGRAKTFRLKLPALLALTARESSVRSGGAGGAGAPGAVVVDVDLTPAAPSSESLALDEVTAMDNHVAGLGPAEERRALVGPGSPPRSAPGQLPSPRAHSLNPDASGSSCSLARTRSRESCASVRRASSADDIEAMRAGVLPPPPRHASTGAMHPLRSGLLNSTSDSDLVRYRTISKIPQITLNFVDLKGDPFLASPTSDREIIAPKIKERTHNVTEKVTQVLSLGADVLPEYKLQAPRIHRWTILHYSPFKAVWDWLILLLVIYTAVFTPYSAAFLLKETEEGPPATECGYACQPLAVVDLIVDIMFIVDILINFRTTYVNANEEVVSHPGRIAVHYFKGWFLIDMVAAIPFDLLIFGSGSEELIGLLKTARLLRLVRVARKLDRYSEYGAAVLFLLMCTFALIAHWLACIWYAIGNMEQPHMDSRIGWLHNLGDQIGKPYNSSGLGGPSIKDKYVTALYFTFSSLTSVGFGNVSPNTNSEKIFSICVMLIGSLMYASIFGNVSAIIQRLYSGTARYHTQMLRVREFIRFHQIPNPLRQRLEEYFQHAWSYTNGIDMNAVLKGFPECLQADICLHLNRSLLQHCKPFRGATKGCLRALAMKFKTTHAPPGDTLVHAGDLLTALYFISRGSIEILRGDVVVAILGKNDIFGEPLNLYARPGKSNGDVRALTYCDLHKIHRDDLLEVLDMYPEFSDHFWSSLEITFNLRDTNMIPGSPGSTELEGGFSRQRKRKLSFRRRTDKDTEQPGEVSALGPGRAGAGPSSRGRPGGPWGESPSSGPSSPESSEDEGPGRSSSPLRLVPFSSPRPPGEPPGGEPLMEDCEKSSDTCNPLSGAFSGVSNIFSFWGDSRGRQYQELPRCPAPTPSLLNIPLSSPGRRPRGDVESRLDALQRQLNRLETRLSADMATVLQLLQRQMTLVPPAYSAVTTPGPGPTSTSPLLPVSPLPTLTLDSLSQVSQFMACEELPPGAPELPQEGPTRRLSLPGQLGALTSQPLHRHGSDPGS

Compound: COc1nnc2ccc(N3CCC(c4ccc(OCCN5CCN(C)C(=O)[C@H]5C)cc4)CC3)nn12 [AZD5153 (4), (3R)-4-[2-[4-[1-(3-methoxy-[1,2,4]triazolo[4,3-b]pyridazin-6-yl)-4-piperidyl]phenoxy]ethyl]-1,3-dimethyl-piperazin-2-one, reference compound]
IC50 [1]: 18.2 ± 2.7 nM
IC50 [2]: 32.1 ± 7.71 nM

Compound: Cc1nnn(C)c1-c1cnc2c3ccc(C(C)(C)O)cc3n([C@H](c3ccccc3)C3CCOCC3)c2c1 [BMS-986158 (1), reference compound]
IC50 [1]: < 0.16 nM
IC50 [2]: 0.15 ± 0.05 nM

Compound: CCS(=O)(=O)Nc1ccc(Oc2ccc(F)cc2F)c(-c2cn(C)c(=O)c3[nH]ccc23)c1 [Compound 2, N-(4-(2,4-difluorophenoxy)-3-(6-methyl-7-oxo-6,7-dihydro-1H-pyrrolo[2,3-c]pyridin-4-yl)phenyl)ethanesulfonamide, reference compound]
IC50 [1]: 3.4 ± 0.2 nM
AUC(0-inf) ([3]; iv, 1 mg/kg): 1200 ng·h/mL
AUC(0-t) ([3]; iv, 1 mg/kg): 1190 ng·h/mL
MRT inf ([3]; iv, 1 mg/kg): 187 min
clearance ([3]; iv, 1 mg/kg): 17.6 mL/min/kg
half-life ([3]; iv, 1 mg/kg): 164 min
AUC(0-inf) ([3]; po, 3 mg/kg): 2050 ng·h/mL
AUC(0-t) ([3]; po, 3 mg/kg): 2030 ng·h/mL
Cmax ([3]; po, 3 mg/kg): 401 ng/mL
MRT inf ([3]; po, 3 mg/kg): 327 min
Tmax ([3]; po, 3 mg/kg): 165 min
half-life ([3]; po, 3 mg/kg): 200 min
Vss_obs [3]: 2.772 L/kg
IC50 [4]: 35500 nM
fold selectivity for the HH pathway against BRD4 (fold less potent against BRD4) ([2]; BRD4 (BD1) IC50 vs GLI-luc IC50): ~10 fold
IC50 [2]: 0.41 ± 0.34 nM

Compound: CCOC(=O)Nc1cc(-c2cc(NS(=O)(=O)CC)ccc2Oc2ccc(F)cc2F)cn(C)c1=O [Compound 5]
IC50 [1]: 27.6 ± 5.7 nM
fold less potent than compound 2 against BRD4 [1]: 8 fold
IC50 [2]: 157 ± 1.3 nM

Compound: CCS(=O)(=O)Nc1ccc(Oc2ccc(F)cc2F)c(-c2cc(NC(=O)OCCOC)c(=O)n(C)c2)c1 [Compound 6]
IC50 [1]: > 100 nM
IC50 [2]: > 100 nM

Compound: CCCC(=O)Nc1cc(-c2cc(NS(=O)(=O)CC)ccc2Oc2ccc(F)cc2F)cn(C)c1=O [Compound 7]
IC50 [1]: > 100 nM
IC50 [2]: > 100 nM

Compound: CCS(=O)(=O)Nc1ccc(Oc2ccc(F)cc2F)c(-c2cc(NS(=O)(=O)CC)c(=O)n(C)c2)c1 [Compound 8]
IC50 [1]: 42.8 ± 9.6 nM
IC50 [2]: > 100 nM

Compound: CCS(=O)(=O)Nc1ccc(Oc2ccc(F)cc2F)c(-c2cc(Nc3ncc[nH]3)c(=O)n(C)c2)c1 [Compound 9]
IC50 [1]: 47.6 ± 2.9 nM
IC50 [2]: > 100 nM

Compound: CCS(=O)(=O)Nc1ccc(Oc2ccc(F)cc2F)c(-c2cc(Nc3ccccn3)c(=O)n(C)c2)c1 [Compound 10]
IC50 [1]: > 100 nM
IC50 [2]: > 100 nM

Compound: CCS(=O)(=O)Nc1ccc(Oc2ccc(F)cc2F)c(-c2cc(Nc3ccncn3)c(=O)n(C)c2)c1 [Compound 11]
IC50 [1]: > 100 nM
IC50 [2]: > 100 nM

Compound: Cn1cc(-c2cc(N3CCC(CO)S3(=O)=O)ccc2Oc2ccc(F)cc2F)c2cc[nH]c2c1=O (stereo not shown) [Compound 12]
IC50 [1]: 0.25 ± 0.05 nM
IC50 [2]: 3.29 ± 0.14 nM

Compound: Cn1cc(-c2cc(N3CCCC(CO)S3(=O)=O)ccc2Oc2ccc(F)cc2F)c2cc[nH]c2c1=O (stereo not shown) [Compound 13]
IC50 [1]: 0.6 ± 0.07 nM
IC50 [2]: 20.5 ± 7.74 nM

Compound: CS(=O)(=O)c1ccc(C(=O)Nc2ccc(Cl)c(-c3ccccn3)c2)c(Cl)c1 [GDC-0449, reference compound]
Effect on abundance of endogenous GLI2 proteins [5]: no effect
Effect on tumor growth [6]: failed to affect the tumor growth
Tumor growth inhibition in SMO wild MB mice [7]: complete tumor growth inhibition

Compound: Cc1sc2c(c1C)C(c1ccc(Cl)cc1)=N[C@@H](CC(=O)Nc1ccc(O)cc1)c1nnc(C)n1-2 [OTX-015, reference compound]
IC50 [2]: 0.64 ± 0.02 nM

The next lines start with results.

IC50 [1]: 1.52 ± 0.72 nM
IC50 [2]: 56.1 ± 8.25 nM
Compound: CN(C)CCN1CCCN(c2ccc(Oc3ccc(F)cc3F)c(-c3cn(C)c(=O)c4[nH]ccc34)c2)S1(=O)=O [Compound 18]

IC50 [1]: 1.47 ± 0.03 nM
IC50 [2]: 17.7 ± 11 nM
Compound: Cn1cc(-c2cc(N3CCCN(CCN4CCOCC4)S3(=O)=O)ccc2Oc2ccc(F)cc2F)c2cc[nH]c2c1=O [Compound 19]

IC50 [1]: 1.01 ± 0.34 nM
IC50 [2]: 42.8 ± 30.7 nM
Compound: CN(CCO)CCN1CCCN(c2ccc(Oc3ccc(F)cc3F)c(-c3cn(C)c(=O)c4[nH]ccc34)c2)S1(=O)=O [Compound 20]

IC50 [2]: > 100 nM
Compound: Cn1cc(-c2cc(N3CCCN(CCN4CCC(CO)C4)S3(=O)=O)ccc2Oc2ccc(F)cc2F)c2cc[nH]c2c1=O (stereo not shown) [Compound 22]

IC50 [1]: 0.58 ± 0.1 nM
IC50 [2]: 45.8 ± 19.2 nM
Compound: Cn1cc(-c2cc(N3CCCN(CC4(CO)COC4)S3(=O)=O)ccc2Oc2ccc(F)cc2F)c2cc[nH]c2c1=O [Compound 23]

IC50 [1]: 0.5 ± 0.06 nM
AUC(0-inf) ([3]; iv, 1 mg/kg): 509 ng·h/mL
AUC(0-t) ([3]; iv, 1 mg/kg): 509 ng·h/mL
MRT inf ([3]; iv, 1 mg/kg): 45.6 min
clearance ([3]; iv, 1 mg/kg): 33.2 mL/min/kg
half-life ([3]; iv, 1 mg/kg): 33.6 min
AUC(0-inf) ([3]; po, 3 mg/kg): 473 ng·h/mL
AUC(0-t) ([3]; po, 3 mg/kg): 473 ng·h/mL
Cmax ([3]; po, 3 mg/kg): 474 ng/mL
MRT inf ([3]; po, 3 mg/kg): 75.6 min
Tmax ([3]; po, 3 mg/kg): 30 min
half-life ([3]; po, 3 mg/kg): 57 min
Vss_obs [3]: 1.513 L/kg
IC50 [2]: 0.93 ± 0.16 nM
Compound: Cn1cc(-c2cc(N3CCCS3(=O)=O)ccc2Oc2ccc(F)cc2F)c2c(F)c[nH]c2c1=O [Compound 24]
IC50 [4]: > 40000 nM

IC50 [1]: 21 ± 11 nM
fold less potent than compound 2 against BRD4 [1]: > 4 fold
IC50 [2]: > 100 nM
Compound: Cn1cc(-c2cc(N3CCCS3(=O)=O)ccc2Oc2ccc(F)cc2F)c2cc(C(=O)O)[nH]c2c1=O [Compound 26]

IC50 [1]: 14.3 ± 4.52 nM
fold less potent than compound 2 against BRD4 [1]: > 4 fold
IC50 [2]: > 100 nM
Compound: Cn1cc(-c2cc(N3CCCCS3(=O)=O)ccc2Oc2ccc(F)cc2F)c2cc(C(=O)O)[nH]c2c1=O [Compound 27]

IC50 [1]: 0.09 ± 0.04 nM
IC50 [2]: 1.5 ± 0.39 nM
Compound: Cn1cc(-c2cc(N3CCCS3(=O)=O)ccc2Oc2ccc(F)cc2F)c2cc(C(N)=O)[nH]c2c1=O [Compound 28]
IC50 [4]: > 40000 nM
fold less potent for the HH pathway than against BRD4 ([2]; GLI-luc IC50 vs BRD4 (BD1) IC50): 16 fold

IC50 [1]: 0.09 ± 0.08 nM
IC50 [2]: 2.46 ± 0.3 nM
Compound: Cn1cc(-c2cc(N3CCCCS3(=O)=O)ccc2Oc2ccc(F)cc2F)c2cc(C(N)=O)[nH]c2c1=O [Compound 29]

IC50 [1]: 0.6 ± 0.41 nM
AUC(0-inf) ([3]; iv, 1 mg/kg): 278 ng·h/mL
AUC(0-t) ([3]; iv, 1 mg/kg): 278 ng·h/mL
MRT inf ([3]; iv, 1 mg/kg): 47.6 min
clearance ([3]; iv, 1 mg/kg): 61.5 mL/min/kg
half-life ([3]; iv, 1 mg/kg): 40.8 min
AUC(0-inf) ([3]; po, 3 mg/kg): 9.91 ng·h/mL
AUC(0-t) ([3]; po, 3 mg/kg): 9.91 ng·h/mL
Cmax ([3]; po, 3 mg/kg): 15.2 ng/mL
MRT inf ([3]; po, 3 mg/kg): 53.4 min
Tmax ([3]; po, 3 mg/kg): 15 min
half-life ([3]; po, 3 mg/kg): 81 min
Vss_obs [3]: 2.891 L/kg
IC50 [2]: 0.05 ± 0.01 nM
Compound: CCNC(=O)c1cc2c(-c3cc(N4CCCS4(=O)=O)ccc3Oc3ccc(F)cc3F)cn(C)c(=O)c2[nH]1 [Compound 30]
IC50 [4]: 6400 nM

IC50 [1]: 0.13 ± 0.005 nM
AUC(0-inf) ([3]; iv, 1 mg/kg): 217 ng·h/mL
AUC(0-t) ([3]; iv, 1 mg/kg): 213 ng·h/mL
MRT inf ([3]; iv, 1 mg/kg): 34.2 min
clearance ([3]; iv, 1 mg/kg): 77.6 mL/min/kg
half-life ([3]; iv, 1 mg/kg): 41.4 min
AUC(0-inf) ([3]; po, 3 mg/kg): 22.1 ng·h/mL
AUC(0-t) ([3]; po, 3 mg/kg): 18.3 ng·h/mL
Cmax ([3]; po, 3 mg/kg): 15.5 ng/mL
MRT inf ([3]; po, 3 mg/kg): 143 min
Tmax ([3]; po, 3 mg/kg): 19.8 min
half-life ([3]; po, 3 mg/kg): 93 min
Vss_obs [3]: 3.512 L/kg
IC50 [2]: 0.81 ± 0.24 nM
Compound: CCNC(=O)c1cc2c(-c3cc(N4CCCCS4(=O)=O)ccc3Oc3ccc(F)cc3F)cn(C)c(=O)c2[nH]1 [Compound 31]
IC50 [4]: 11700 nM

IC50 [1]: 0.75 ± 0.07 nM
IC50 [2]: > 100 nM
Compound: CN1CCN(CCCNC(=O)c2cc3c(-c4cc(N5CCCS5(=O)=O)ccc4Oc4ccc(F)cc4F)cn(C)c(=O)c3[nH]2)CC1 [Compound 32]

IC50 [1]: 2.85 ± 0.5 nM
IC50 [2]: 1.03 ± 0.28 nM
Compound: Cn1cc(-c2cc(N3CCCS3(=O)=O)ccc2Oc2ccc3occc3c2)c2cc[nH]c2c1=O [Compound 33]

IC50 [1]: 3.42 ± 0.25 nM
IC50 [2]: > 100 nM
Compound: Cn1cc(-c2cc(N3CCCCS3(=O)=O)ccc2N[C@@H]2C[C@@H](CO)[C@@H](O)C2)c2cc[nH]c2c1=O [Compound 39]

IC50 [1]: 11.6 ± 1.8 nM
IC50 [2]: 40.6 ± 4.9 nM
Compound: CN1C(=O)C(C)(C)Oc2c(-c3cn(C)c(=O)c4[nH]ccc34)cc(S(C)(=O)=O)cc21 [INCB-057643, reference compound]

IC50 [2]: 5.5 ± 1.3 nM
Compound: Cc1noc(C)c1-c1cnc2c(-c3ccc(C(=O)O)cc3)cn([C@@H](C)c3ccccn3)c2c1 [PLX51107, reference compound]
